# According to ChEMBL document CHEMBL1149911, “Design and synthesis of peripherally restricted transient receptor potential vanilloid 1 (TRPV1) antagonists” (J Med Chem, 2008):
# What was measured:
# [1] = target: T1, Transient receptor potential cation channel subfamily V member 1 (Rattus norvegicus, UniProt O35433); assay: Antagonist activity at rat TRPV1 expressed in CHO cells assessed as inhibition of pH 5 acid-induced calcium influx; assay type: functional, cell-based
# Method in brief: (§1)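 CHO cells stably expressing rat TRPV1. Uptake of 45Ca2+ was triggered by capsaicin (500 nM) or by acid (pH 5), and test compounds were run over a concentration range. IC50 values are the mean ± SEM of at least two experiments, with triplicate wells at each concentration.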
# [2] = Ratio of drug level in brain to plasma in Sprague-Dawley rat at 5 mg/kg, iv; assay type: ADME, organism-based; set-up: dose 5 mg/kg, route intravenous
# Method in brief: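 Male Sprague-Dawley rats received a single iv dose of 5 mg/kg as a solution in DMSO (n = 3). Plasma and nonperfused whole brain were collected 30 min after dosing. Total compound concentration was measured by HPLC and expressed as a brain-to-plasma ratio.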
# [3] = target: T1, Transient receptor potential cation channel subfamily V member 1; assay: Antagonist activity at rat TRPV1 expressed in CHO cells assessed as inhibition of capsaicin-induced calcium influx; assay type: functional, cell-based; method in brief: as §1
# Rattus norvegicus [4] = assay: Toxicity assessed as increase in body temperature in Sprague-Dawley rat at 0.1 to 3 mg/kg, po after 60 mins; assay type: organism-based; set-up: dose 0.1-3 mg/kg, route oral; conditions: in vivo, 1 h
# Method in brief: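 Rodents were dosed orally at 0.1–3 mg/kg. Body temperature was recorded 60 min after drug administration and compared across doses.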
# Rattus norvegicus [5] = assay: Inhibition of capsaicin-induced flinching in po dosed rat; assay type: functional, organism-based
# Method in brief: (§2)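 Rats received the test compound orally, then capsaicin. In vivo on-target activity was scored as percent inhibition of the capsaicin-evoked flinching response.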
# [6] = target: T2, Transient receptor potential cation channel subfamily V member 1 (Homo sapiens, UniProt Q8NER1); assay: Antagonist activity at human TRPV1 assessed as inhibition of capsaicin-induced calcium influx; assay type: functional
# T2 sequence (Q8NER1 whole entry): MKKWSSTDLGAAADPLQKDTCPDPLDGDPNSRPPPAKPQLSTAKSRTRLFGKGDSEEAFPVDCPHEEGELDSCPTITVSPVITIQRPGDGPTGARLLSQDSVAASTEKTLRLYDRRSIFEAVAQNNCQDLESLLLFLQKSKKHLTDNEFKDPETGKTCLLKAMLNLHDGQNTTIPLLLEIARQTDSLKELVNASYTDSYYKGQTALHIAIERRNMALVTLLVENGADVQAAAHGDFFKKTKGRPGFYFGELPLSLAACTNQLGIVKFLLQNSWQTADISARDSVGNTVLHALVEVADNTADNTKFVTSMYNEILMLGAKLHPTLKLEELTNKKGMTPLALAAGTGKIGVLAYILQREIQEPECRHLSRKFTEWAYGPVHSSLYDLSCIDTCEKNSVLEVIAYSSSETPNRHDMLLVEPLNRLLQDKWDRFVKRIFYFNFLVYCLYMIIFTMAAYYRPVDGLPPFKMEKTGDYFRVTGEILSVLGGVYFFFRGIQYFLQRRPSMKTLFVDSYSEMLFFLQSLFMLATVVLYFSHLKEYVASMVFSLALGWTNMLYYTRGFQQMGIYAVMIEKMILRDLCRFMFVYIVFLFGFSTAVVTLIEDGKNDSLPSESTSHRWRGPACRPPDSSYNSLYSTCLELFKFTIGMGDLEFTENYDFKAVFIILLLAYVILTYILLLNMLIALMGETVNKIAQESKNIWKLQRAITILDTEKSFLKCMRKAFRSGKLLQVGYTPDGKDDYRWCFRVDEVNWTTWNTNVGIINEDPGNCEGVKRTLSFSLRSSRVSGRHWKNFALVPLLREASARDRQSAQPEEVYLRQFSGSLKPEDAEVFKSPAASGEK
# [7] = target: T2, Transient receptor potential cation channel subfamily V member 1; assay: Antagonist activity at human TRPV1 assessed as inhibition of low pH-induced calcium influx; assay type: functional
# Rattus norvegicus [8] = assay: Inhibition of capsaicin-induced flinching in Sprague-Dawley rat at 3 mg/kg, po administered 1 hr before capsaicin challenge; assay type: functional; method in brief: as §2
# [9] = Drug level in blood of Sprague-Dawley rat with capsaicin-induced flinching at 3 mg/kg, po administered 1 hr before capsaicin challenge; assay type: ADME, organism-based; set-up: dose 3 mg/kg, route oral; conditions: read-out: Drug uptake
# Rattus norvegicus [10] = assay: Toxicity assessed as increase in body core temperature in Sprague-Dawley rat at 10 mg/kg, po by radiotelemetry relative to control; assay type: organism-based; set-up: dose 10 mg/kg, route oral; conditions: in vivo
# Rattus norvegicus [11] = assay: Inhibition of capsaicin-induced flinching in Sprague-Dawley rat at 10 mg/kg, po administered 1 hr before capsaicin challenge; assay type: functional; method in brief: as §2
# Blood [12] = assay: Drug level in blood of Sprague-Dawley rat telemetry model at 10 mg/kg, po; assay type: ADME, organism-based; set-up: dose 10 mg/kg, route oral; conditions: in vivo
# [13] = Drug level in blood of Sprague-Dawley rat with capsaicin-induced flinching at 10 mg/kg, po administered 1 hr before capsaicin challenge; assay type: ADME, organism-based; set-up: dose 10 mg/kg, route oral; conditions: read-out: Drug uptake
# [14] = Drug level in blood of Sprague-Dawley rat with capsaicin-induced flinching at 0.3 mg/kg, po administered 1 hr before capsaicin challenge; assay type: ADME, organism-based; set-up: dose 0.3 mg/kg, route oral; conditions: read-out: Drug uptake
# Blood [15] = assay: Drug level in blood of Sprague-Dawley rat telemetry model at 1 mg/kg, po; assay type: ADME, organism-based; set-up: dose 1 mg/kg, route oral; conditions: in vivo
# Rattus norvegicus [16] = assay: Inhibition of capsaicin-induced flinching in Sprague-Dawley rat at 1 mg/kg, po administered 1 hr before capsaicin challenge; assay type: functional; method in brief: as §2
# Rattus norvegicus [17] = assay: Inhibition of capsaicin-induced flinching in Sprague-Dawley rat at 0.3 mg/kg, po administered 1 hr before capsaicin challenge; assay type: functional; method in brief: as §2
# Rattus norvegicus [18] = assay: Toxicity assessed as increase in body core temperature in Sprague-Dawley rat at 1 mg/kg, po by radiotelemetry relative to control; assay type: organism-based; set-up: dose 1 mg/kg, route oral; conditions: in vivo
# Rattus norvegicus [19] = assay: Toxicity assessed as increase in body core temperature in Sprague-Dawley rat at 3 mg/kg, po by radiotelemetry relative to control; assay type: organism-based; set-up: dose 3 mg/kg, route oral; conditions: in vivo
# Blood [20] = assay: Drug level in blood of Sprague-Dawley rat telemetry model at 3 mg/kg, po; assay type: ADME, organism-based; set-up: dose 3 mg/kg, route oral; conditions: in vivo
# [21] = Drug level in blood of Sprague-Dawley rat with capsaicin-induced flinching at 1 mg/kg, po administered 1 hr before capsaicin challenge; assay type: ADME, organism-based; set-up: dose 1 mg/kg, route oral; conditions: read-out: Drug uptake
# T1 sequence (O35433 whole entry): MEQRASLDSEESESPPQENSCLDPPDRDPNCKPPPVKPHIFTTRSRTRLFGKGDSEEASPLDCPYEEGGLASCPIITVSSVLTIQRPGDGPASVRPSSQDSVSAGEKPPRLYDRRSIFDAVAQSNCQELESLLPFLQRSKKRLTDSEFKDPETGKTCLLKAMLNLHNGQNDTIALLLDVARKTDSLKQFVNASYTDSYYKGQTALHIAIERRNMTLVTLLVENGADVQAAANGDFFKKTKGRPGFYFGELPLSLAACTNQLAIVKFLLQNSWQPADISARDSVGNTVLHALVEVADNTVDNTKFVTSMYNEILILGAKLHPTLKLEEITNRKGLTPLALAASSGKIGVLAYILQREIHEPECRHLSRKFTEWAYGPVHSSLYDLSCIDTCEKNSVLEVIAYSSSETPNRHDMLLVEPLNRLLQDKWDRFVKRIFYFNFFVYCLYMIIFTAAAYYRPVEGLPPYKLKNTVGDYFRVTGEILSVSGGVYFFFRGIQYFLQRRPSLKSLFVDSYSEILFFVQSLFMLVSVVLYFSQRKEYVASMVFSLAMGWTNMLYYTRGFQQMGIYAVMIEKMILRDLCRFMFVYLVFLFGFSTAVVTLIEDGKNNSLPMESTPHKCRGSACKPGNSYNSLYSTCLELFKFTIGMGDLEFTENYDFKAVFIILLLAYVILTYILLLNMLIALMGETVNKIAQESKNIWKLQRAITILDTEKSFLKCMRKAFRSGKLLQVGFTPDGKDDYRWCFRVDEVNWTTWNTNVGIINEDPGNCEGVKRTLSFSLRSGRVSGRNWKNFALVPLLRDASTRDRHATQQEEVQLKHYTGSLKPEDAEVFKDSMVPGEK
SMILES,IC50 [1] [nM],Kp [2],IC50 [3] [nM],also measured
COC[C@@H](C)Nc1nc(Oc2cccc3[nH]c(=O)c(N)nc23)cc(-c2ccc(C(F)(F)F)cc2)n1,0.3,0.15,0.3,–
CC(=O)Nc1nc2c(Oc3cc(-c4ccc(C(F)(F)F)cc4N)ncn3)cccc2s1,3.6,0.93,15.9,–
CC(=O)Nc1nc2c(Oc3cc(-c4ccc(C(F)(F)F)cc4)ncn3)cccc2s1 [AMG-517],–,–,–,Activity (Rattus norvegicus [4]): Active; EC50 (Rattus norvegicus [5]): 0.33 mg/kg; IC50 [6]: 0.8 nM; IC50 [7]: 0.6 nM
CC(Nc1nc(Oc2cccc3[nH]c(=O)c(N)nc23)cc(-c2ccc(C(F)(F)F)cc2)n1)c1ccccn1 (configuration not stated),5.7,0.04,2.8,Activity (Rattus norvegicus [10]): 0.5 °C; inhibition in vivo at 10 mg/kg (Rattus norvegicus [11]): 94%; Drug uptake (Blood [12]): 241.9 ng/mL; concentration at 1 h [13]: 267 ng/mL
CC(O)CCNc1nc(Oc2cccc3[nH]c(=O)c(N)nc23)cc(-c2ccc(C(F)(F)F)cc2)n1 (configuration not stated),8.7,0.03,16.1,inhibition in vivo at 10 mg/kg (Rattus norvegicus [11]): 72%; concentration at 1 h [13]: 494 ng/mL
Nc1nc2c(Oc3cc(-c4ccc(C(F)(F)F)nc4N[C@@H]4CCOC4)ncn3)cccc2[nH]c1=O,0.8,0.09,1.1,inhibition in vivo at 3 mg/kg (Rattus norvegicus [8]): 30%; concentration at 1 h [9]: 32.8 ng/mL
Nc1nc2c(Oc3cc(-c4ccc(C(F)(F)F)cc4NC(=O)c4ccccn4)ncn3)cccc2[nH]c1=O,0.7,0.21,0.7,–
COCCNc1nc(C(F)(F)F)ccc1-c1cc(Oc2cccc3[nH]c(=O)c(N)nc23)ncn1,1.3,0.04,0.7,Activity (Rattus norvegicus [19]): 0.6 °C; Drug uptake (Blood [20]): 25.35 ng/mL; concentration at 1 h [21]: 19 ng/mL; inhibition in vivo at 1 mg/kg (Rattus norvegicus [16]): 100%
Nc1nc(Oc2cccc3[nH]c(=O)c(N)nc23)cc(-c2ccc(C(F)(F)F)cc2)n1,2.6,0.07,3.7,–
COC[C@H](C)Nc1nc(Oc2cccc3[nH]c(=O)c(N)nc23)cc(-c2ccc(C(F)(F)F)cc2)n1,1,0.19,0.8,–
Nc1nc2c(Oc3cc(-c4ccc(C(F)(F)F)cc4)ncn3)cccc2[nH]c1=O,–,0.4,–,–
Nc1cc(C(F)(F)F)ccc1-c1cc(Oc2cccc3[nH]c(=O)c(N)nc23)ncn1,3.9,0.23,1.5,–
COCCNc1nc(Oc2cccc3[nH]c(=O)c(N)nc23)cc(-c2ccc(C(F)(F)F)cc2N)n1,5.9,0.1,4.3,inhibition in vivo at 10 mg/kg (Rattus norvegicus [11]): 71%; concentration at 1 h [13]: 298 ng/mL

# Further lines, with some results ahead:
IC50 [1] [nM],Kp [2],IC50 [3] [nM],SMILES,also measured
2.1,0.24,2,CC(C)(C)CN1CCCCC1CNc1nc(Oc2cccc3[nH]c(=O)c(N)nc23)cc(-c2ccc(C(F)(F)F)cc2)n1 (configuration not stated),–
18.8,0.04,2.2,Nc1nc2c(Oc3cc(-c4ccc(C(F)(F)F)nc4NCCN4CCOCC4)ncn3)cccc2[nH]c1=O,inhibition in vivo at 3 mg/kg (Rattus norvegicus [8]): 60%; concentration at 1 h [9]: 67.1 ng/mL
61.9,0.04,34.5,Nc1nc(Oc2cccc3[nH]c(=O)c(N)nc23)cc(-c2ccc(C(F)(F)F)cc2N)n1,–
0.8,0.05,0.6,COCCNc1nc(Oc2cccc3[nH]c(=O)c(N)nc23)cc(-c2ccc(C(F)(F)F)cc2)n1,concentration at 1 h [14]: 24.9 ng/mL; Drug uptake (Blood [15]): 100.29 ng/mL; inhibition in vivo at 1 mg/kg (Rattus norvegicus [16]): 100%; inhibition in vivo at 0.3 mg/kg (Rattus norvegicus [17]): 93%; Activity (Rattus norvegicus [18]): 0.7 °C
6.4,0.04,4.4,COC[C@H](C)Nc1nc(Oc2cccc3[nH]c(=O)c(N)nc23)cc(-c2ccc(C(F)(F)F)nc2N)n1,inhibition in vivo at 10 mg/kg (Rattus norvegicus [11]): 23%; concentration at 1 h [13]: 5.48 ng/mL
5.2,0.04,4.1,CC(C)(C)NC(=O)Nc1cc(C(F)(F)F)ccc1-c1cc(Oc2cccc3[nH]c(=O)c(N)nc23)ncn1,inhibition in vivo at 10 mg/kg (Rattus norvegicus [11]): 43%; concentration at 1 h [13]: 196 ng/mL
1.7,0.25,0.9,CC(C)CN1CCCCC1CNc1nc(C(F)(F)F)ccc1-c1cc(Oc2cccc3[nH]c(=O)c(N)nc23)ncn1 (configuration not stated),–
2.7,0.11,0.8,Nc1nc(C(F)(F)F)ccc1-c1cc(Oc2cccc3[nH]c(=O)c(N)nc23)ncn1,inhibition in vivo at 3 mg/kg (Rattus norvegicus [8]): 100%; Activity (Rattus norvegicus [10]): 1.1 °C; concentration at 1 h [9]: 252 ng/mL; Drug uptake (Blood [12]): 1129.62 ng/mL
6,0.19,2.4,CC(=O)Nc1nc2c(Oc3cc(-c4ccc(C(F)(F)F)cc4NC(=O)NC(C)(C)C)ncn3)cccc2s1,–
2.1,0.07,3.3,Nc1nc2c(Oc3cc(-c4ccc(C(F)(F)F)cc4NC(=O)c4ccncc4)ncn3)cccc2[nH]c1=O,inhibition in vivo at 10 mg/kg (Rattus norvegicus [11]): 50%; concentration at 1 h [13]: 0.82 ng/mL
2.7,0.07,3.8,COC[C@H](C)Nc1nc(Oc2cccc3[nH]c(=O)c(N)nc23)cc(-c2ccc(C(F)(F)F)cc2N)n1,Activity (Rattus norvegicus [10]): 1.2 °C; inhibition in vivo at 10 mg/kg (Rattus norvegicus [11]): 95%; Drug uptake (Blood [12]): 289.24 ng/mL; concentration at 1 h [13]: 342 ng/mL
–,0.44,–,CC(=O)Nc1nc2c(Oc3cc(-c4ccc(C(F)(F)F)cc4)nc(N)n3)cccc2s1,–
